Laboratory results as given in ChEMBL document CHEMBL5705885, “CYT387, a selective JAK1/JAK2 inhibitor: in vitro assessment of kinase selectivity and preclinical studies using cell lines and primary cells from polycythemia vera patients” (Leukemia, 2009).

Key:
[1] = target: Serine/threonine-protein kinase D1 (Homo sapiens, UniProt Q15139); assay: Inhibition of PRKD1 (unknown origin)
[2] = target: Homeodomain-interacting protein kinase 1 (Homo sapiens, UniProt Q86Z02); assay: Inhibition of HIPK1 (unknown origin)
[3] = target: Mitogen-activated protein kinase kinase kinase kinase 2 (Homo sapiens, UniProt Q12851); assay: Inhibition of MAP4K2 (unknown origin)
[4] = target: Serine/threonine-protein kinase PAK 4 (Homo sapiens, UniProt O96013); assay: Inhibition of PAK4 (unknown origin)
[5] = target: Platelet-derived growth factor receptor alpha (Homo sapiens, UniProt P16234); assay: Inhibition of PDGFRA (unknown origin)
[6] = target: Serine/threonine-protein kinase N1 (Homo sapiens, UniProt Q16512); assay: Inhibition of PKN1 (unknown origin)
[7] = target: RAF proto-oncogene serine/threonine-protein kinase (Homo sapiens, UniProt P04049, Y340D); assay: Inhibition of RAF1 Y340D (unknown origin)
[8] = target: Serine/threonine-protein kinase Sgk1 (Homo sapiens, UniProt O00141); assay: Inhibition of SGK (unknown origin)
[9] = target: Tyrosine-protein kinase receptor TYRO3 (Homo sapiens, UniProt Q06418); assay: Inhibition of TYRO3 (unknown origin)
[10] = target: Beta-adrenergic receptor kinase 1 (Homo sapiens, UniProt P25098); assay: Inhibition of ADRBK1 (unknown origin)
[11] = target: Serine/threonine-protein kinase Chk1 (Homo sapiens, UniProt O14757); assay: Inhibition of CHEK1 (unknown origin)
[12] = target: Dual specificity protein kinase CLK3 (Homo sapiens, UniProt P49761); assay: Inhibition of CLK3 (unknown origin)
[13] = target: Tyrosine-protein kinase CSK (Homo sapiens, UniProt P41240); assay: Inhibition of CSK (unknown origin)
[14] = target: Casein kinase II subunit alpha (Homo sapiens, UniProt P68400); assay: Inhibition of CSNK2A1 (unknown origin)
Sequence of Casein kinase II subunit alpha (P68400 whole entry): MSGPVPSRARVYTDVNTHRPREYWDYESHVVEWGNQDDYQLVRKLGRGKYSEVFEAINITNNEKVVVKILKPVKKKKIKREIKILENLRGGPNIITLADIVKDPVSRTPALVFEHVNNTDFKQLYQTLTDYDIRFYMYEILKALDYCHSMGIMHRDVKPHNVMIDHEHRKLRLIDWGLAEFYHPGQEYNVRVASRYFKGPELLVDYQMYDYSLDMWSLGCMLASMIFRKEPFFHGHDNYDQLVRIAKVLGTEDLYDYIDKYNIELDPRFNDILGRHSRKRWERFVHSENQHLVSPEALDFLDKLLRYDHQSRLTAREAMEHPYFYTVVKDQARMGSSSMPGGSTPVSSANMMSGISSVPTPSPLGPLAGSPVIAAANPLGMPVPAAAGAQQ

[15] = target: Dual specificity tyrosine-phosphorylation-regulated kinase 1A (Homo sapiens, UniProt Q13627); assay: Inhibition of DYRK1A (unknown origin)
[16] = target: Ephrin type-A receptor 1 (Homo sapiens, UniProt P21709); assay: Inhibition of EPHA1 (unknown origin)
[17] = target: Ephrin type-A receptor 8 (Homo sapiens, UniProt P29322); assay: Inhibition of EPHA8 (unknown origin)
Sequence of Ephrin type-A receptor 8 (P29322 whole entry): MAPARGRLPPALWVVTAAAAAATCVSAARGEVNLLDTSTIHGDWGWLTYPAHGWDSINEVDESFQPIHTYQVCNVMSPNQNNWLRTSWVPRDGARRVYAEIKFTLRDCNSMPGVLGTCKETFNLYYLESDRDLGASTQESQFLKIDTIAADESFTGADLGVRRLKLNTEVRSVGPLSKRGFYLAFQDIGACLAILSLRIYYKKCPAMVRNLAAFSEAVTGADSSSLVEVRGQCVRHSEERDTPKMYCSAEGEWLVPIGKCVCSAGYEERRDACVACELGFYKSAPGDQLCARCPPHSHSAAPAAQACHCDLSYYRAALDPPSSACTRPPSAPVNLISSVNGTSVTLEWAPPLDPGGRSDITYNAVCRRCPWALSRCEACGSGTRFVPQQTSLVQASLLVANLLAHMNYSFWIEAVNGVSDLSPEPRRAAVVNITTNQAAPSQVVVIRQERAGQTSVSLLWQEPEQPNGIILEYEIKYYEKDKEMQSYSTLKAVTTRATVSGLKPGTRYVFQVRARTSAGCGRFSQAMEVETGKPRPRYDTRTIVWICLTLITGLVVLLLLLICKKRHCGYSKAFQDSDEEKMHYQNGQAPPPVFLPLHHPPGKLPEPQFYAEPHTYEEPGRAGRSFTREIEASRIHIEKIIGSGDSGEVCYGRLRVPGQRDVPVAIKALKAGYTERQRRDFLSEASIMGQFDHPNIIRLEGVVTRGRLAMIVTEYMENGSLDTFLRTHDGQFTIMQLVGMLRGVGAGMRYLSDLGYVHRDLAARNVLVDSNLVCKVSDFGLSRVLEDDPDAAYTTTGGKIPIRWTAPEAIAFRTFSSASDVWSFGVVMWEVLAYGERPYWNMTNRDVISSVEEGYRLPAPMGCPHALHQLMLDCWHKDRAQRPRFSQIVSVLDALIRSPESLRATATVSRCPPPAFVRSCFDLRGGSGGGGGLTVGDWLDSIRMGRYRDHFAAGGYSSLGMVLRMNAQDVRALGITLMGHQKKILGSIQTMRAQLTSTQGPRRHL

[18] = target: Fibroblast growth factor receptor 3 (Homo sapiens, UniProt P22607); assay: Inhibition of FGFR3 (unknown origin)
[19] = target: Tyrosine-protein kinase Fyn (Homo sapiens, UniProt P06241); assay: Inhibition of FYN (unknown origin)
[20] = target: Tyrosine-protein kinase ITK/TSK (Homo sapiens, UniProt Q08881); assay: Inhibition of ITK (unknown origin)
[21] = target: Leukocyte tyrosine kinase receptor (Homo sapiens, UniProt P29376); assay: Inhibition of LTK (unknown origin)
Sequence of Leukocyte tyrosine kinase receptor (P29376 whole entry): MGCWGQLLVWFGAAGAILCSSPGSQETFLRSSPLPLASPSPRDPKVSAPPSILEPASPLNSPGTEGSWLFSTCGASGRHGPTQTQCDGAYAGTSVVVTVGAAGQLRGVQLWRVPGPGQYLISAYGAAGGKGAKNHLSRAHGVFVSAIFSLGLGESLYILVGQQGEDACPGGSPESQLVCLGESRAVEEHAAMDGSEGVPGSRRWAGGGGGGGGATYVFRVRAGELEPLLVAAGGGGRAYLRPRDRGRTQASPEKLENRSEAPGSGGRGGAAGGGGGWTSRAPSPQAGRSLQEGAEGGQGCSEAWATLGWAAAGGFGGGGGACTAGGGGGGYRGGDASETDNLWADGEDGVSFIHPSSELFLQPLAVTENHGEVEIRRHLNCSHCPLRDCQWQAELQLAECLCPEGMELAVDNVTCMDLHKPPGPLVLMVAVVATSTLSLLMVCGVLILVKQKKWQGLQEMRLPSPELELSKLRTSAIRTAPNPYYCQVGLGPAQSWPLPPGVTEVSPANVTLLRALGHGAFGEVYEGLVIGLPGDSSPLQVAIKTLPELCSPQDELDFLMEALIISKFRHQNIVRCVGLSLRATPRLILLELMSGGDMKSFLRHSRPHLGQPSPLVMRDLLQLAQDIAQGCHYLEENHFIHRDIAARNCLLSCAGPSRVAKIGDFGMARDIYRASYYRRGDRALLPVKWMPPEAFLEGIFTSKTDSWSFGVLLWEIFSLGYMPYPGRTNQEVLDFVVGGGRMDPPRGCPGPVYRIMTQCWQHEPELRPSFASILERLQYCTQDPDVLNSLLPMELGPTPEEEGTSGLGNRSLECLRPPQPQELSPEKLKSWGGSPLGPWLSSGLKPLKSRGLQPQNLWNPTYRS

[22] = target: Mitogen-activated protein kinase 11 (Homo sapiens, UniProt Q15759); assay: Inhibition of MAPK11 (unknown origin)
[23] = target: Serine/threonine-protein kinase PAK 2 (Homo sapiens, UniProt Q13177); assay: Inhibition of PAK2 (unknown origin)
Sequence of Serine/threonine-protein kinase PAK 2 (Q13177 whole entry): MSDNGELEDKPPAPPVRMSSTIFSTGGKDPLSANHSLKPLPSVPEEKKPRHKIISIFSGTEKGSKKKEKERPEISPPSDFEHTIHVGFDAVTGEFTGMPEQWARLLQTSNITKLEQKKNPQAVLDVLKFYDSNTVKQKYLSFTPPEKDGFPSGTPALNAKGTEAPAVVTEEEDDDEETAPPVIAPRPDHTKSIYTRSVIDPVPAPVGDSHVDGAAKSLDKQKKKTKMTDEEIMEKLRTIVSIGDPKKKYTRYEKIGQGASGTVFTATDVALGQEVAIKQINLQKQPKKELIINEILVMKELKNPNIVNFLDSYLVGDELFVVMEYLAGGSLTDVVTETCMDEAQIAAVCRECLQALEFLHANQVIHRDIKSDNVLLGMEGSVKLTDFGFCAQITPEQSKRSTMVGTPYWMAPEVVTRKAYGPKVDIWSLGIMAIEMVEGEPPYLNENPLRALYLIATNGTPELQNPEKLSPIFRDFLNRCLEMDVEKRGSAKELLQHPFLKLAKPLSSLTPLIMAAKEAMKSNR

[24] = target: Serine/threonine-protein kinase PAK 6 (Homo sapiens, UniProt Q9NQU5); assay: Inhibition of PAK6 (unknown origin)
Sequence of Serine/threonine-protein kinase PAK 6 (Q9NQU5 whole entry): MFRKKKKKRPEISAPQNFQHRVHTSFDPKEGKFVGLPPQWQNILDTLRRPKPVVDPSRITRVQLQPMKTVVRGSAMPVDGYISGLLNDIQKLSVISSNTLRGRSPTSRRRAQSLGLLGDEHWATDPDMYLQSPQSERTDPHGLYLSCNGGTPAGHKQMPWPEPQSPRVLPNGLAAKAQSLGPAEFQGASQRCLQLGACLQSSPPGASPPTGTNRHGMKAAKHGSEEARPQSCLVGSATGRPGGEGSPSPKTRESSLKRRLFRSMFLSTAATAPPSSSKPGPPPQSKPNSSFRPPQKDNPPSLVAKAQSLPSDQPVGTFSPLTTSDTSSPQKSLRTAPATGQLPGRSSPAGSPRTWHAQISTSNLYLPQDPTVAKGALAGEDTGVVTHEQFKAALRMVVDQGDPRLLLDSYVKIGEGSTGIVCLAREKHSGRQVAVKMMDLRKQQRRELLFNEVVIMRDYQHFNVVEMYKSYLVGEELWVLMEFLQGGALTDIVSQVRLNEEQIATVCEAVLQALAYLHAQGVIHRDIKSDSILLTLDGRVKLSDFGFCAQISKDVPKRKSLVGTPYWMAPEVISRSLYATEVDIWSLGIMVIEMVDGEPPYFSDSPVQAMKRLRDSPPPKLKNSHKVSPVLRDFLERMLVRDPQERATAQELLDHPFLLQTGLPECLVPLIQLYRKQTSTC

[25] = target: SRSF protein kinase 1 (Homo sapiens, UniProt Q96SB4); assay: Inhibition of SRPK1 (unknown origin)
[26] = target: SRSF protein kinase 2 (Homo sapiens, UniProt P78362); assay: Inhibition of SRPK2 (unknown origin)
[27] = tested on: BaF3; assay: Antiproliferative activity against mouse BaF3 cells harboring TEL-JAK3 measured after 72 hrs by Alamar blue staining based analysis; format: functional, cell-based; settings: BaF3, 72 h
In short: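 Murine Ba/F3 cells carrying TEL/JAK2 or TEL/JAK3 fusions, grown in DMEM with 10% fetal calf serum. Compound stocks in DMSO were diluted in culture medium. Proliferation was read by Alamar Blue after 72 h incubation at 37 °C under 5% CO2.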

[28] = tested on: BaF3; assay: Antiproliferative activity against mouse BaF3 cells harboring MPLW515L measured after 72 hrs by Alamar blue staining based analysis; format: functional, cell-based; settings: BaF3, 72 h
In short: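 Ba/F3 murine cells expressing JAK2V617F or MPLW515L. Compound stocks in DMSO were diluted into culture medium. After 72 h at 37 °C in 5% CO2, proliferation was quantified with the Alamar Blue assay.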

[29] = tested on: K562; assay: Antiproliferative activity against human K562 cells measured after 72 hrs by Alamar blue staining based analysis; format: functional, cell-based; settings: K562, 72 h
In short: (§1)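 Cells were exposed for 72 h at 37 °C under 5% CO2 to compound made up as DMSO stock and diluted in culture medium. Proliferation was then read by Alamar Blue.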

[30] = tested on: MV4-11; assay: Antiproliferative activity against human MV4-11 cells measured after 72 hrs by Alamar blue staining based analysis; format: functional, cell-based; settings: MV4-11, 72 h; in short: as §1
[31] = target: Serine/threonine-protein kinase TBK1 (Homo sapiens) (UniProt Q9UHD2); settings: dose 100.0 nM
[32] = target: Aurora kinase C (Homo sapiens) (UniProt Q9UQB9); settings: dose 100.0 nM
Sequence of Aurora kinase C (Homo sapiens) (Q9UQB9 whole entry): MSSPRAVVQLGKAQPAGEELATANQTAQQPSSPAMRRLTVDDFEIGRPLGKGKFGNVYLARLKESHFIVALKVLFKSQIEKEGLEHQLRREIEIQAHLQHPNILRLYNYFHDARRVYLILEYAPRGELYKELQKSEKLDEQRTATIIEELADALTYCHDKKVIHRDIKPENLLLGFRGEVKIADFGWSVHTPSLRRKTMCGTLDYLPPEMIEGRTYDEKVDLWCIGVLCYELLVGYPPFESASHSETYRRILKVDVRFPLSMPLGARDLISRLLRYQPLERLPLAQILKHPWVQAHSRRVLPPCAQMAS

[33] = target: Serine/threonine-protein kinase BRSK1 (Homo sapiens) (UniProt Q8TDC3); settings: dose 100.0 nM
[34] = target: Cyclin-dependent kinase 1/cyclin B1 (Homo sapiens) (UniProt P06493+P14635); settings: dose 100.0 nM
[35] = target: Ephrin type-B receptor 1 (Homo sapiens) (UniProt P54762); settings: dose 100.0 nM
[36] = target: Vascular endothelial growth factor receptor 2 (Homo sapiens, UniProt P35968); settings: dose 100.0 nM
[37] = target: Mitogen-activated protein kinase kinase kinase kinase 2 (Homo sapiens) (UniProt Q12851); settings: dose 100.0 nM
[38] = target: Mitogen-activated protein kinase 1 (Homo sapiens, UniProt P28482); settings: dose 100.0 nM
Sequence of Mitogen-activated protein kinase 1 (P28482 whole entry): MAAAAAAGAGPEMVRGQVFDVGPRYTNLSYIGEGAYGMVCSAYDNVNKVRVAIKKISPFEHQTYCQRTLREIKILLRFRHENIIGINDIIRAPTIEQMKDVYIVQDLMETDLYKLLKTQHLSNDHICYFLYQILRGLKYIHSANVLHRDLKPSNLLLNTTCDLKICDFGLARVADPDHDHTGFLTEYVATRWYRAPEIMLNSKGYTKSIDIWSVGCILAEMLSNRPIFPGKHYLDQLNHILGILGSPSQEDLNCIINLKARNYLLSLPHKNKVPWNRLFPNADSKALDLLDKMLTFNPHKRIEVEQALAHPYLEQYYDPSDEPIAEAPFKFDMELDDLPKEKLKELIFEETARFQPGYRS

[39] = target: Mitogen-activated protein kinase 10 (Homo sapiens) (UniProt P53779); settings: dose 100.0 nM
[40] = target: Tyrosine-protein kinase Mer (Homo sapiens) (UniProt Q12866); settings: dose 100.0 nM
[41] = target: Macrophage-stimulating protein receptor (Homo sapiens, UniProt Q04912); settings: dose 100.0 nM
[42] = target: BDNF/NT-3 growth factors receptor (Homo sapiens, UniProt Q16620); settings: dose 100.0 nM
[43] = tested on: RAF proto-oncogene serine/threonine-protein kinase (Homo sapiens), P04049 [Y340D]; settings: dose 100.0 nM
[44] = target: Tyrosine-protein kinase SYK (Homo sapiens, UniProt P43405); settings: dose 100.0 nM

Sequence of Serine/threonine-protein kinase D1 (Q15139 whole entry): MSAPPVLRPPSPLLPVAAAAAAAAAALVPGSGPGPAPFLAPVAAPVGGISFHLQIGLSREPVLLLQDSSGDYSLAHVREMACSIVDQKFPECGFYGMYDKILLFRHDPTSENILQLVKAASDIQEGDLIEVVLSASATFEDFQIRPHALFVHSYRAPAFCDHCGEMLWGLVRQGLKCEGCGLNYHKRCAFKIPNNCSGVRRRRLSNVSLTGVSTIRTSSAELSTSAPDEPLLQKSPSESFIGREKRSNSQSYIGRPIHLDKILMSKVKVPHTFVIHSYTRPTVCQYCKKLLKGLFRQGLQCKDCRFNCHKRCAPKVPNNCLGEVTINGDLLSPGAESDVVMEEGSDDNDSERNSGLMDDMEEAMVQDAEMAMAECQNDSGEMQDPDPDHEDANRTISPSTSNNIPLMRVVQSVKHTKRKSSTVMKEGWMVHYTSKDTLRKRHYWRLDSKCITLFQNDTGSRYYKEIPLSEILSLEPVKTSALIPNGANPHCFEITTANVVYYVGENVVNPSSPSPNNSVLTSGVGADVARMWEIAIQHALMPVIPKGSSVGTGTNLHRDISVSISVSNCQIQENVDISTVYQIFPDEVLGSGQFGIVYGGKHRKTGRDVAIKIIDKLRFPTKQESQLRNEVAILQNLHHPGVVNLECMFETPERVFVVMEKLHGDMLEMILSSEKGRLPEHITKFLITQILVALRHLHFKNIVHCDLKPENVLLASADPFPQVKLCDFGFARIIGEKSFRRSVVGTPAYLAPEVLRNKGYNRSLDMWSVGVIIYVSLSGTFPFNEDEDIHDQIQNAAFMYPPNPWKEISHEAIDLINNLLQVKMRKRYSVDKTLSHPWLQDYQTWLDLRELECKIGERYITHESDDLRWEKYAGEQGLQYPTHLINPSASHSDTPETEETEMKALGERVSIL

Compound: N#CCNC(=O)c1ccc(-c2ccnc(Nc3ccc(N4CCOCC4)cc3)n2)cc1 [MOMELOTINIB]
- IC50 [1]: < 0.1 µM
- IC50 [2]: < 1 µM
- IC50 [3]: < 1 µM
- IC50 [4]: < 1 µM
- IC50 [5]: < 1 µM
- IC50 [6]: < 1 µM
- IC50 [7]: < 1 µM
- IC50 [8]: < 1 µM
- IC50 [9]: < 1 µM
- IC50 [10]: > 1 µM
- IC50 [11]: > 1 µM
- IC50 [12]: > 1 µM
- IC50 [13]: > 1 µM
- IC50 [14]: > 1 µM
- IC50 [15]: > 1 µM
- IC50 [16]: > 1 µM
- IC50 [17]: > 1 µM
- IC50 [18]: > 1 µM
- IC50 [19]: > 1 µM
- IC50 [20]: > 1 µM
- IC50 [21]: > 1 µM
- IC50 [22]: > 1 µM
- IC50 [23]: > 1 µM
- IC50 [24]: > 1 µM
- IC50 [25]: > 1 µM
- IC50 [26]: > 1 µM
- IC50 [27]: 2.35 µM
- IC50 [28]: 0.2 µM
- IC50 [29]: 58 µM
- IC50 [30]: 3 µM
- inhibition [31]: > 50%
- inhibition [32]: < 50%
- inhibition [33]: < 50%
- inhibition [34]: < 50%
- inhibition [35]: < 50%
- inhibition [36]: < 50%
- inhibition [37]: < 50%
- inhibition [38]: < 50%
- inhibition [39]: < 50%
- inhibition [40]: < 50%
- inhibition [41]: < 50%
- inhibition [42]: < 50%
- inhibition [43]: < 50%
- inhibition [44]: < 50%
